biological target: T1, GABA-A receptor; alpha-1/beta-2/gamma-2 (Rattus norvegicus) (UniProt P18508+P62813+P63138); experiment: Percent stimulation of GABA-induced currents in Xenopus Oocytes expressing rat GABA-A receptor alpha-1-beta-2-gamma-2 subunits at 100 uM; format: functional, cell-based; details: not given
In short: (§1)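 Xenopus laevis oocytes were injected with cRNA for rat receptor subunits and recorded by two-electrode voltage clamp at -80 mV. Bath was 90 mM NaCl, 1 mM KCl, 1 mM MgCl2, 1 mM CaCl2, 10 mM Na-Hepes pH 7.4. GABA giving about 2-4% of maximal current was applied for 20 s alone or with compound, with 4 min washout. Result is % change in current; average of three.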

SMILES | Stimulation [%]
CCCC1(CCC)C(=O)OC[C@@H]1NC(=O)OCc1ccccc1 | 279
CCCC1(CCC)C(=O)OC[C@@H]1NC(=O)OCc1ccccc1 (stereo in doubt) | 279
CCCC1(CCC)C(=O)OC[C@H]1NC(=O)OCc1ccccc1 | 104

biological target: T1, GABA-A receptor; alpha-1/beta-2/gamma-2 (Rattus norvegicus); experiment: (§2) Percent stimulation of GABA-induced currents in Xenopus Oocytes expressing rat GABA-A receptor alpha-1-beta-2-gamma-2 subunits at 200 uM; format: functional, cell-based; details: not given
In short: (§3)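 Oocytes expressing recombinant rat α1β2γ2 GABA-A receptors (cRNA injected in 5 mM K-Hepes, pH 6.8) were recorded by two-electrode voltage clamp at -80 mV in 90 mM NaCl, 1 mM KCl, 1 mM MgCl2, 1 mM CaCl2, 10 mM Na-Hepes, pH 7.4. Compound was co-applied with GABA at 2-4% of maximal current for 20 s, then 4 min washout. Values are the mean of three assays ± SEM.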

SMILES | Stimulation [%]
CCC1(C)CCSC1=O (centres undefined) | 192

biological target: T1, GABA-A receptor; alpha-1/beta-2/gamma-2 (Rattus norvegicus); experiment: as §2; format: functional, cell-based; details: not given; in short: as §3

SMILES | Stimulation [%]
C=CCOC(=O)N[C@@H]1COC(=O)C1(CCC)CCC (racemic) | 765
CCC1(C)CCSC1=O (centres undefined) | 386
CCCC1(CCC)C(=O)OC[C@H]1NC(=O)c1ccccc1 (racemic) | 420

biological target: T1, GABA-A receptor; alpha-1/beta-2/gamma-2 (Rattus norvegicus); experiment: as §2; format: functional, cell-based; details: not given; remark: another data set of the same source; in short: as §3

SMILES | Stimulation [%]
C=CCOC(=O)N[C@@H]1COC(=O)C1(CCC)CCC (racemic) | 765
CCC1(C)CCSC1=O (centres undefined) | 352
CCCC1(CCC)C(=O)OC[C@H]1NC(=O)Oc1ccccc1 (racemic) | 330
O=C1C[C@H](NCc2ccccc2)CO1 (racemic) | 0
C=CC[C@@H]1C(=O)OC[C@H]1NCc1ccccc1 (racemic) | -1
CCCC1(CCC)C(=O)OC[C@H]1NC(=O)OCC (racemic) | 426
CCCC1(CCC)C(=O)OC[C@H]1NC(=O)c1ccccc1 (racemic) | 420

biological target: T1, GABA-A receptor; alpha-1/beta-2/gamma-2 (Rattus norvegicus); experiment: Percent stimulation of GABA-induced currents in Xenopus Oocytes expressing rat GABA-A receptor alpha-1-beta-2-gamma-2 subunits at 2 uM; format: functional, cell-based; details: not given; in short: as §3

SMILES | Stimulation [%]
C=CCOC(=O)N[C@@H]1COC(=O)C1(CCC)CCC (racemic) | 26
CCC1(C)CCSC1=O (centres undefined) | 10
CCCC1(CCC)C(=O)OC[C@H]1NC(=O)c1ccccc1 (racemic) | 17

biological target: T2, GABA-A receptor; anion channel (Rattus norvegicus) (UniProt O09028+P15431+P18506+P18508+P19969+P20236+P23574+P23576+P28471+P28473+P30191+P62813+P63079+P63138+Q91ZM7+Q9ES14); experiment: Displacement of [35S]TBPS from Gamma-aminobutyric acid A (GABA-A) receptor of rat brain membranes at 100 uM; format: cell membranes; details: Membrane
In short: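 Rat cerebellum or forebrain (brain minus cerebellum) membranes, about 1 mg/mL protein, were incubated with 2 nM [35S]-TBPS in 50 mM Tris-citrate pH 7.4 plus 200 mM NaBr for 180 min at room temperature. Nonspecific binding was defined with 10 µM TBPS. Samples were filtered on GF/B and counted by scintillation. Result is % displacement; at least three experiments in triplicate.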

SMILES | Displacement [%]
C=CCOC(=O)N[C@@H]1COC(=O)C1(CCC)CCC (racemic) | 50
CCC1(C)CCSC1=O (centres undefined) | 25
CCCC1(CCC)C(=O)OC[C@H]1NC(=O)Oc1ccccc1 (racemic) | 75
CCCC1(CCC)C(=O)OC[C@H]1NC(=O)OCC (racemic) | 30
CCCC1(CCC)C(=O)OC[C@H]1NC(=O)c1ccccc1 (racemic) | 65
CCCC1(CCC)C(=O)OC[C@@H]1NC(=O)OCc1ccccc1 (stereo in doubt) | 70

biological target: T2, GABA-A receptor; anion channel (Rattus norvegicus); experiment: Displacement of [3H]flunitrazepam from GABA-A receptor of rat brain membranes at 100 uM; format: cell membranes; details: Membrane
In short: (§4)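 Cerebellar or forebrain rat membranes, about 1 mg/mL protein, were incubated 90 min at 4 °C with 2 nM [3H]flunitrazepam in 50 mM Tris-citrate pH 7.4 with 150 mM NaCl. Nonspecific binding was set with 10 µM diazepam. Samples were filtered on GF/B and counted by scintillation. Result is % displacement or stimulation; at least three experiments in triplicate.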

SMILES | Displacement [%]
CCC1(C)CCSC1=O (centres undefined) | 0
CCCC1(CCC)C(=O)OC[C@H]1NC(=O)Oc1ccccc1 (racemic) | -25
CCCC1(CCC)C(=O)OC[C@H]1NC(=O)OCC (racemic) | 0
CCCC1(CCC)C(=O)OC[C@H]1NC(=O)c1ccccc1 (racemic) | -15
CCCC1(CCC)C(=O)OC[C@@H]1NC(=O)OCc1ccccc1 (stereo in doubt) | 0

biological target: T2, GABA-A receptor; anion channel (Rattus norvegicus); experiment: (§5) Displacement of [3H]muscimol from Gamma-aminobutyric acid A (GABA-A) receptor of rat brain membranes at 100 uM; format: cell membranes; details: Membrane
In short: as §4, with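 “[3H]muscimol” for “[3H]flunitrazepam”, “taken” for “set”, “GABA. Filters” for “diazepam. Samples”, “rinsed twice with ice-cold buffer” for “filtered on GF/B”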

SMILES | Displacement [%]
CCC1(C)CCSC1=O (centres undefined) | 0
CCCC1(CCC)C(=O)OC[C@H]1NC(=O)OCC (racemic) | 0
CCCC1(CCC)C(=O)OC[C@@H]1NC(=O)OCc1ccccc1 (stereo in doubt) | 0

species on record: Rattus norvegicus; experiment: as §5; format: cell membranes; details: Membrane
In short: as §4, with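 “[3H]muscimol” for “[3H]flunitrazepam”, “taken” for “set”, “GABA. Filters” for “diazepam. Samples”, “rinsed twice with ice-cold buffer” for “filtered on GF/B”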

SMILES | Displacement [%]
C=CCOC(=O)N[C@@H]1COC(=O)C1(CCC)CCC (racemic) | 0

biological target: T2, GABA-A receptor; anion channel (Rattus norvegicus); experiment: Displacement of [3H]-muscimol from Gamma-aminobutyric acid A (GABA-A) receptor of Rat forebrain at 100 uM; details: not given
In short: as §4, with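 “[3H]muscimol” for “[3H]flunitrazepam”, “taken” for “set”, “GABA. Filters” for “diazepam. Samples”, “rinsed twice with ice-cold buffer” for “filtered on GF/B”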

SMILES | Displacement [%]
CCCC1(CCC)C(=O)OC[C@H]1NC(=O)Oc1ccccc1 (racemic) | 0
CCCC1(CCC)C(=O)OC[C@H]1NC(=O)c1ccccc1 (racemic) | 0

biological target: T2, GABA-A receptor; anion channel (Rattus norvegicus); experiment: Displacement of [3H]flunitrazepam from GABA-A receptor of rat forebrain tissue at 100 uM; details: not given; in short: as §4

SMILES | Stimulation [%]
C=CCOC(=O)N[C@@H]1COC(=O)C1(CCC)CCC (racemic) | 15

biological target: T2, GABA-A receptor; anion channel (Rattus norvegicus); experiment: Displacement of [3H]flunitrazepam from GABA-A receptor of rat cerebellar tissues at 100 uM; format: protein-complex assay; details: not given; in short: as §4

SMILES | Stimulation [%]
C=CCOC(=O)N[C@@H]1COC(=O)C1(CCC)CCC (racemic) | 0

system: not listed separately; experiment: Percent stimulation of GABA-induced currents in Xenopus Oocytes expressing mutant rat GABA-A receptor alpha-1-beta-2(N265S) subunits at 100 uM; format: functional; details: not given; in short: as §1

SMILES | Stimulation [%]
C=CCOC(=O)N[C@@H]1COC(=O)C1(CCC)CCC (racemic) | 627
CCCC1(CCC)C(=O)OC[C@H]1NC(=O)c1ccccc1 (racemic) | 648

biological target: T1, GABA-A receptor; alpha-1/beta-2/gamma-2 (Rattus norvegicus); experiment: Percent stimulation of GABA-induced currents in Xenopus Oocytes expressing rat GABA-A receptor alpha-1-beta-2-gamma-2 subunits at 20 uM; format: functional, cell-based; details: not given; in short: as §1

SMILES | Stimulation [%]
C=CCOC(=O)N[C@@H]1COC(=O)C1(CCC)CCC (racemic) | 229
CCC1(C)CCSC1=O (centres undefined) | 39
CCCC1(CCC)C(=O)OC[C@H]1NC(=O)c1ccccc1 (racemic) | 207

system: GABA-A receptor alpha-1/beta-2 (Rattus norvegicus); experiment: Percent stimulation of GABA-induced currents in Xenopus Oocytes expressing rat GABA-A receptor alpha-1-beta-2 subunits at 100 uM; details: not given

SMILES | Stimulation [%]
C=CCOC(=O)N[C@@H]1COC(=O)C1(CCC)CCC (racemic) | 2130
CCCC1(CCC)C(=O)OC[C@@H]1NC(=O)OCc1ccccc1 | 324
CCCC1(CCC)C(=O)OC[C@H]1NC(=O)c1ccccc1 (racemic) | 557
